# According to ChEMBL document CHEMBL4330063, “New naphthopyran analogues of LY290181 as potential tumor vascular-disrupting agents” (Eur J Med Chem, 2019):
# Activity calls are given as the source filed them. No cut-off for these calls is given here.
# Tests used:
# HT-29 [1] = assay: Cell cycle arrest in human HT-29 cells assessed as accumulation of cells at sub G1 phase at 250 nM after 24 hrs by propidium iodide staining-based flow cytometric analysis (reference value: 1.2 +/- 0.3%); assay type: functional
# HT-29 [2] = assay: Cell cycle arrest in human HT-29 cells assessed as accumulation of cells at sub G1 phase at 350 nM after 24 hrs by propidium iodide staining-based flow cytometric analysis (reference value: 1.2 +/- 0.3%); assay type: functional
# HT-29 [3] = assay: Cell cycle arrest in human HT-29 cells assessed as accumulation of cells at G2/M phase after 24 hrs by propidium iodide staining-based flow cytometric analysis; assay type: functional
# 518A2 [4] = assay: Effect on F-actin in human 518A2 cells assessed as thick stress fibers formation at 100 nM after 3 hrs by DAPI staining-based fluorescence microscopic analysis; assay type: cell-based
# Outline: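 518A2 melanoma cells were treated with 100 nM for 3 h. Filamentous actin was fluorescence-labelled, nuclei were counterstained with DAPI, and the cells were imaged by fluorescence microscopy. Images come from two independent experiments.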
# Chorioallantoic membrane [5] = assay: Antiangiogenic activity in Leghorn chicken embryo chorioallantoic membrane assessed as induction of irritation at 5 nmol after 6 to 24 hrs by light microscopic analysis; assay type: functional, tissue-based; conditions: Gallus gallus
# Outline: (§1)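 Fertilized chicken eggs, CAM assay. Compound was applied topically into a small silicon foil ring placed on the CAM. The membrane and its extraembryonal blood vessels were monitored over 24 h, with observations at 6 h and 24 h post application.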
# Tubulin (Homo sapiens) = Tubulin (Homo sapiens) (UniProt P68371+Q9H4B7+P0DPH7+P68366+Q13509+Q71U36+P04350+Q3ZCM7+P07437+P68363+Q9BQE3+Q6PEY2+Q13885+Q9BVA1+Q9BUF5); assay: Induction of microtubule disruption in human 518A2 cells at 100 nM after 3 hrs by DAPI staining-based fluorescence microscopic analysis; assay type: cell-based
# Outline: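 Microtubule organization in 518A2 melanoma cells was checked by tubulin immunofluorescence staining after 3 h exposure to 100 nM, with DAPI as the nuclear counterstain. Images come from two independent experiments.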
# Chorioallantoic membrane [6] = assay: Antiangiogenic activity in Leghorn chicken embryo chorioallantoic membrane assessed as reduction in size of main blood vessels at 5 nmol after 6 hrs by light microscopic analysis; assay type: functional, tissue-based; conditions: Gallus gallus; outline: as §1
# 518A2 [7] = assay: Induction of apoptosis in human 518A2 cells at 100 nM after 24 hrs by TUNEL assay relative to control; assay type: functional
# [8] = Toxicity in human A2780 cells xenografted nude mouse at 30 mg/kg administered on every other day and measured after 24 hrs; assay type: organism-based; conditions: in vivo
# PANC-1 = assay: Antiproliferative activity against human PANC1 cells after 72 hrs by MTT assay; assay type: functional, cell-based; conditions: PANC-1, 72 h
# Outline: (§2)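 MTT read-out after 72 h of continuous exposure. Viability is expressed as percentage of viable cells relative to untreated controls. IC50 comes from dose-response curves. Values are means±SD of four independent experiments (two for some entries). DMSO was below 1%, with vehicle controls at equal DMSO. Precipitation was excluded spectrometrically and microscopically.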
# HT-29 [9] = assay: Cell cycle arrest in human HT-29 cells assessed as accumulation of cells at G2/M phase at 100 nM after 24 hrs by propidium iodide staining-based flow cytometric analysis (reference value: 11.4 +/- 1.4%); assay type: functional
# HT-29 [10] = assay: Cell cycle arrest in human HT-29 cells assessed as accumulation of cells at G2/M phase at 250 nM after 24 hrs by propidium iodide staining-based flow cytometric analysis (reference value: 11.4 +/- 1.4%); assay type: functional
# DLD-1 = assay: Antiproliferative activity against human DLD1 cells after 72 hrs by MTT assay; assay type: functional, cell-based; conditions: DLD-1, 72 h; outline: as §2
# HCT-116 = assay: Antiproliferative activity against human HCT116 cells after 72 hrs by MTT assay; assay type: functional, cell-based; conditions: HCT-116, 72 h; outline: as §2
# HT-29 [11] = assay: Cell cycle arrest in human HT-29 cells assessed as accumulation of cells at S phase at 350 nM after 24 hrs by propidium iodide staining-based flow cytometric analysis (reference value: 12.3 +/- 0.4%); assay type: functional
# HT-29 [12] = assay: Cell cycle arrest in human HT-29 cells assessed as accumulation of cells at G2/M phase at 350 nM after 24 hrs by propidium iodide staining-based flow cytometric analysis (reference value: 11.4 +/- 1.4%); assay type: functional
# A2780 = assay: Antiproliferative activity against human A2780 cells after 72 hrs by SRB assay; assay type: functional, cell-based; conditions: A2780, 72 h
# Outline: (§3)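 Ovarian A2780 and cisplatin-resistant A2780cis cells were exposed for 72 h and stained with SRB. IC50 comes from dose-response curves, as means±SD of three independent experiments. Final DMSO was below 1%, with matched vehicle controls.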
# Chorioallantoic membrane [13] = assay: Antiangiogenic activity in Leghorn chicken embryo chorioallantoic membrane assessed as induction of contraction at 5 nmol after 6 to 24 hrs by light microscopic analysis; assay type: functional, tissue-based; conditions: Gallus gallus; outline: as §1
# 518A2 [14] = assay: Induction of apoptosis in human 518A2 cells assessed as accumulation at subG1 phase; assay type: functional, cell-based
# Chorioallantoic membrane [15] = assay: Antiangiogenic activity in Leghorn chicken embryo chorioallantoic membrane assessed as induction of hemorrhages at 5 nmol after 6 hrs by light microscopic analysis; assay type: functional, tissue-based; conditions: Gallus gallus; outline: as §1
# 518A2 [16] = assay: Induction of cell cycle arrest in human 518A2 cells; assay type: functional, cell-based
# 518A2 [17] = assay: Antimigratory activity against human 518A2 cells at 50 nM after 48 hrs by wound healing assay; assay type: functional, cell-based
# 518A2 [18] = assay: Antiproliferative activity against human 518A2 cells after 72 hrs by MTT assay; assay type: functional, cell-based; outline: as §2
# [19] = Antiproliferative activity against human MCF7/Topo cells after 72 hrs by MTT assay; assay type: functional, cell-based; outline: as §2
# HT-29 [20] = assay: Antiproliferative activity against human HT-29 cells after 72 hrs by MTT assay; assay type: functional, cell-based; conditions: HT-29, 72 h; outline: as §2
# [21] = Antiproliferative activity against human KB-V1/Vbl cells after 72 hrs by MTT assay; assay type: functional, cell-based; outline: as §2
# EA.hy 926 [22] = assay: Cytotoxicity against human EAhy926 cells at 100 nM after 24 hrs by MTT assay relative to control; assay type: cell-based; conditions: ea.hy 926, 24 h, 0.1 µM
# Tubulin = Tubulin (Sus scrofa, UniProt P02554+P02550); assay: Inhibition of porcine brain tubulin polymerization after 2 hrs
# Chorioallantoic membrane [23] = assay: Antiangiogenic activity in Leghorn chicken embryo chorioallantoic membrane assessed as effect on blood vessel length at 5 nmol after 6 hrs by light microscopic analysis; assay type: functional, tissue-based; conditions: Gallus gallus; outline: as §1
# HT-29 [24] = assay: Cell cycle arrest in human HT-29 cells assessed as accumulation of cells at S phase at 250 nM after 24 hrs by propidium iodide staining-based flow cytometric analysis (reference value: 12.3 +/- 0.4%); assay type: functional
# EA.hy 926 [25] = assay: Antiangiogenic activity against human EAhy926 cells assessed as inhibition of tube formation on matrigel at 100 nM after 24 hrs by light microscopic analysis; assay type: functional, cell-based
# Outline: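 Ea.Hy926 endothelial hybrid cells were seeded on matrigel with compound and examined for tubular/cord-like network formation versus untreated controls. Viability under the same conditions was checked in parallel by MTT to exclude cytotoxic effects.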
# HT-29 [26] = assay: Cell cycle arrest in human HT-29 cells assessed as accumulation of cells at G1 phase at 100 nM after 24 hrs by propidium iodide staining-based flow cytometric analysis (reference value: 75.1 +/- 1.1%); assay type: functional
# HT-29 [27] = assay: Cell cycle arrest in human HT-29 cells assessed as accumulation of cells at G1 phase at 250 nM after 24 hrs by propidium iodide staining-based flow cytometric analysis (reference value: 75.1 +/- 1.1%); assay type: functional
# Chorioallantoic membrane [28] = assay: Antiangiogenic activity in Leghorn chicken embryo chorioallantoic membrane assessed as reduction in blood vessel area at 5 nmol after 6 hrs by light microscopic analysis relative to control; assay type: functional, tissue-based; design: scale not given: the % may be the effect or the level left; conditions: Gallus gallus
# Outline: (§4)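 The CAM assay was run with topical application into a silicon foil ring atop the CAM of fertilized chicken eggs. Area covered by blood vessels was quantified by fractal analysis relative to control.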
# HT-29 [29] = assay: Cell cycle arrest in human HT-29 cells assessed as accumulation of cells at S phase at 100 nM after 24 hrs by propidium iodide staining-based flow cytometric analysis (reference value: 12.3 +/- 0.4%); assay type: functional
# HT-29 [30] = assay: Cell cycle arrest in human HT-29 cells assessed as accumulation of cells at G1 phase at 350 nM after 24 hrs by propidium iodide staining-based flow cytometric analysis (reference value: 75.1 +/- 1.1%); assay type: functional
# [31] = Antiproliferative activity against human A2780cis cells after 72 hrs by SRB assay; assay type: functional, cell-based; outline: as §3
# EA.hy 926 [32] = assay: Antiproliferative activity against human EAhy926 cells after 72 hrs by MTT assay; assay type: functional, cell-based; conditions: EA.hy 926, 72 h; outline: as §2
# HT-29 [33] = assay: Cell cycle arrest in human HT-29 cells assessed as accumulation of cells at sub G1 phase at 100 nM after 24 hrs by propidium iodide staining-based flow cytometric analysis (reference value: 1.2 +/- 0.3%); assay type: functional
# Chorioallantoic membrane [34] = assay: Antiangiogenic activity in Leghorn chicken embryo chorioallantoic membrane assessed as effect on blood vessel length at 2.5 nmol after 6 hrs by light microscopic analysis; assay type: functional, tissue-based; conditions: Gallus gallus; outline: as §1
# Chorioallantoic membrane [35] = assay: Antiangiogenic activity in Leghorn chicken embryo chorioallantoic membrane assessed as induction of hemorrhages at 2.5 nmol after 24 hrs by light microscopic analysis; assay type: functional, tissue-based; conditions: Gallus gallus; outline: as §1
# Chorioallantoic membrane [36] = assay: Antiangiogenic activity in Leghorn chicken embryo chorioallantoic membrane assessed as induction of corrosion at 2.5 nmol after 24 hrs by light microscopic analysis; assay type: functional, tissue-based; conditions: Gallus gallus; outline: as §1
# Chorioallantoic membrane [37] = assay: Antiangiogenic activity in Leghorn chicken embryo chorioallantoic membrane assessed as reduction in blood vessel area at 2.5 nmol after 6 hrs by light microscopic analysis relative to control; assay type: functional, tissue-based; conditions: Gallus gallus; outline: as §4
# Chorioallantoic membrane [38] = assay: Antiangiogenic activity in Leghorn chicken embryo chorioallantoic membrane assessed as disruption of bigger blood vessels at 2.5 nmol after 6 hrs by light microscopic analysis; assay type: functional, tissue-based; conditions: Gallus gallus; outline: as §1
smiles,measurement,setting,value
COc1c(Br)cc(C2C(C#N)=C(N)Oc3c2ccc2ccccc32)cc1Br (stereo not given),Activity,HT-29 [1],4.4%
same,Activity,HT-29 [2],5.3%
same,Activity,HT-29 [3],Dose-dependent effect
same,Activity,518A2 [4],Active
same,Activity,Chorioallantoic membrane [5],Active
same,Activity,Tubulin (Homo sapiens),Active
same,Activity,Chorioallantoic membrane [6],Active
same,Activity,518A2 [7],46.5%
same,Activity,[8],Toxic
same,IC50,PANC-1,0.0147 µM
same,Activity,HT-29 [9],26.1%
same,Activity,HT-29 [10],55%
same,IC50,DLD-1,0.0395 µM
same,IC50,HCT-116,0.0191 µM
same,Activity,HT-29 [11],10.6%
same,Activity,HT-29 [12],64.3%
same,IC50,A2780,0.0121 µM
same,Activity,Chorioallantoic membrane [13],Active
same,Activity,518A2 [14],Active
same,Activity,Chorioallantoic membrane [15],inactive
same,Activity,518A2 [16],inactive
same,Activity,518A2 [17],Active
same,Activity,518A2 [18],Dose-dependent effect
same,IC50,"518A2 [18]; 518A2, 72 h",0.0244 µM
same,IC50,[19],0.0248 µM
same,IC50,HT-29 [20],0.0521 µM
same,IC50,[21],0.0334 µM
same,Activity,EA.hy 926 [22],> 68%
same,I50,Tubulin,13 µM
same,Activity,Chorioallantoic membrane [23],Active
same,Activity,HT-29 [24],13.9%
same,Activity,EA.hy 926 [25],Active
same,Activity,HT-29 [26],51.8%
same,Activity,HT-29 [27],26.8%
same,Activity,Chorioallantoic membrane [28],45%
same,Activity,HT-29 [29],19.4%
same,Activity,HT-29 [30],19.9%
same,IC50,[31],0.0158 µM
same,IC50,EA.hy 926 [32],0.0159 µM
same,Activity,HT-29 [33],2.7%
COc1ccc(/C=C\c2cc(OC)c(OC)c(OC)c2)cc1O,Activity,Chorioallantoic membrane [34],Active
same,Activity,Chorioallantoic membrane [35],Active
same,Activity,Chorioallantoic membrane [36],Active
same,Activity,Chorioallantoic membrane [37],Active
same,Activity,Chorioallantoic membrane [38],Active
